# From PubChem BioAssay
# M5 antag: antagonists of human muscarinic M5 receptor (CHRM5). P08912. CHO-hM5 cells, Fluo-8 calcium fluorescence, ACh EC80. inhibition, % at 3 µM. 0.59% of 360,000 active;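 active = inhibition above a per-plate cutoff, the mean of that plate's test compounds plus 3 SD, cut at about 27% in these data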
# M4 antag: CHRM4 antagonism in calcium assay; inhibition, % at 3 µM; P08173; CHO-hM4 cells, ACh EC80, Fluo-8 calcium fluorescence; 0.73% of 360,000 active;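 active = inhibition above its plate's cutoff, the mean inhibition of sample wells plus 3 SD, cut at about 27% in these data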
# Target sequence (P08173 whole entry, looked up): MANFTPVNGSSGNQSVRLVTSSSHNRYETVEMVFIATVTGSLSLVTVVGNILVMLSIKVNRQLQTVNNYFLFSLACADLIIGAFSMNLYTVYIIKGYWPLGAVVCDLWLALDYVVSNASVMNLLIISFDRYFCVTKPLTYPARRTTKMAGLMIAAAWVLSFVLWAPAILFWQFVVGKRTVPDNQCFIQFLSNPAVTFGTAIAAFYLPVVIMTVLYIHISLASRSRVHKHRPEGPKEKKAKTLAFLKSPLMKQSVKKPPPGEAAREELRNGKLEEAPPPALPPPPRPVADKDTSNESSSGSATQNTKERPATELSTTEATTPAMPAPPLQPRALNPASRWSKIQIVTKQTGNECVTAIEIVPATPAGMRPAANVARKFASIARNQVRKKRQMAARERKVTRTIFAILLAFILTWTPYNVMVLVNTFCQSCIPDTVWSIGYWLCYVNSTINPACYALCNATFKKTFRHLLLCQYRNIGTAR
# CHRM4 PAM: positive allosteric modulators of human muscarinic M4 receptor. CHO-K1 hM4/Gqi5, Fluo-8 calcium fluorescence, ACh EC20; 0% = ACh EC20, 100% = maximal ACh. activation, % at 3 µM. 0.4% of 360,000 active;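 active = activation above its plate's cutoff, the mean activation of sample wells plus 3 SD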
# M4 ag: agonists of human muscarinic M4 receptor (CHRM4); P08173; CHO-K1 hM4/Gqi5, Fluo-8 calcium fluorescence; vehicle 0%, full acetylcholine response 100%; activation, % at 3 µM; 0.14% of 360,000 active;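 active = activation above the run mean over all test wells plus 3 SD, cut at about 32% in these data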;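 also: peak over basal fluorescence ratio per well then scaled between controls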
# M5 PAM: positive allosteric modulators of human muscarinic M5 receptor | P08912 | CHO-K1 hM5, Fluo-8 calcium, ACh EC20 PAM; 0% = ACh EC20, 100% = ACh EC100 | activation, % at 3 µM | 0.3% of 360,000 active;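 active = activation above the run cutoff, the mean activation of all test compounds plus 3 SD, cut at about 18% in these data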
#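 Test system: CHO-K1 hM5 cells / Doses: single-point, 3 µM nominal / Times: Post-acetylcholine fluorescence recording 140 s / Technique: Fluo-8 calcium fluorescence / Measure: Max/basal fluorescence ratio as % of EC20–EC100 ACh window / Benchmarks: low control EC20 acetylcholine (0%), high control EC100 acetylcholine (100%) / Replicates: one well per compound, no replicates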
# M5 ag: CHRM5 agonism in calcium assay. P08912. CHO-K1 hM5 cells, Fluo-8 calcium fluorescence; 0% DMSO wells, 100% maximal acetylcholine response. activation, % at 3 µM. 0.19% of 360,000 active. AID 624037;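 active = activation above the run's mean over test compounds plus 3 SD, cut at about 23% in these data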;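 also: signal is peak over basal fluorescence ratio across the kinetic read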
# A number is an active result; - = inactive. The list is not random: actives were taken first. Their share in the collection is about 1.9%.
SMILES,M5 antag,M4 antag,CHRM4 PAM,M4 ag,M5 PAM,M5 ag
CCOC(=O)c1[nH]c2ccc(Br)cc2c1NC(=O)CCN1CCCC(C)(C)C1,46,33,-,-,-,-
CCOC(=O)C1CCCN(C(=O)Cc2c(C(=O)O)[nH]c3ccccc23)C1 (stereo not given),-,-,-,-,-,38
COc1ccc(OC)c(CN2C(=O)CN(S(C)(=O)=O)CC2(C)C(=O)NCc2ccccc2)c1 (stereo not given),-,-,-,-,-,-
Cc1cc(C(=O)CN2C(=O)NC(C)(c3cc(F)ccc3F)C2=O)c(C)n1C1CC1 (stereo not given),-,-,-,-,-,-
Nc1ccc(-c2c3ccc(=O)cc-3oc3cc(O)ccc23)cc1C(=O)O,30,63,-,548,-,203
CC(C)CCNc1nc(N)c([N+](=O)[O-])c(NCCO)n1,-,-,-,-,19,-
CC(=O)c1cccc(NC(=O)c2ccccc2OCc2ccc(F)cc2)c1,32,-,-,-,-,-
O=S(=O)(c1cc(Br)ccc1Br)N1CCCCCC1,-,-,-,-,-,-
CCNC(=O)C1(C)CCN(C(=O)c2cc(OC)c(OC)c(OC)c2)C1 (stereo not given),-,-,-,-,-,-
CC(C)(CO)NS(=O)(=O)c1ccc2c(c1)C(=NO)c1cc(S(=O)(=O)NC(C)(C)CO)ccc1-2,-,-,21.0,-,-,-
Cc1ccccc1-c1cnc(C(O)c2ccc(Cl)c(F)c2)[nH]1 (stereo not given),-,-,-,-,-,-
CN1CCN(c2ccncc2S(=O)(=O)N2CCCCC2)CC1,-,-,-,-,-,-
COC(=O)CCCCCCCCCCN1CCCCC1,-,40,-,-,-,-
COC(=O)[C@]12CCCCC=C1N(Cc1ccc3c(c1)OCO3)C(=O)[C@H](CC(=O)N1CCN(C(=O)C3CC3)CC1)C2,-,-,-,-,-,-
O=C(c1ccc(OC2CCN(Cc3ccccc3C(F)(F)F)CC2)cc1)N1CCCCC1,29,-,-,-,-,-
O=c1cc2c(nn1Cc1cccc(Cl)c1)-c1ccccc1CC2,-,-,-,-,-,-
O=C(CCSc1ccccn1)c1ccccc1,28.0,-,-,-,-,-
O=C1CC(N2CCN(C/C=C/c3ccccc3)CC2)C(=O)N1Cc1cccs1 (stereo not given),38.7,33.8,-,-,-,-
O=C(CSc1nc(=O)[nH]c2c1CCCC2)Nc1ccc(F)cc1F,-,-,22,-,-,-
Cc1ccc2nc(SCC(=O)NCC3CCCO3)c(C#N)cc2c1 (stereo not given),-,-,-,-,-,-
CCCCCCCCN1C(=O)[C@H](CC(=O)N2CCN(C(=O)C3CC3)CC2)C[C@@]2(C(=O)OCC)CCCC=C12,-,-,-,-,-,-
COc1cc(/C=C(\C#N)c2nc3ccccc3o2)ccc1O,46,-,-,-,-,53
CC(=O)/C=C1/C(=O)Nc2ccccc21,28,-,-,-,-,-
CCN(C(=O)CSc1nccc(=O)[nH]1)C1CCCCC1,-,-,-,-,-,-
CCOC(=O)C1=CCN(S(=O)(=O)c2ccc(Br)cc2)C1c1ccc(C)cc1 (stereo not given),-,-,-,-,-,-
SMILES,M5 antag,M4 antag,CHRM4 PAM,M4 ag,M5 PAM,M5 ag
Cc1ccc(Cn2c(SCCN3CCCCC3)nc3c2c(=O)n(C)c(=O)n3C)cc1,-,-,-,-,-,-
CCCCc1nc2sc3c(=O)n(N)cnc3c2c2c1CCCC2,-,-,-,-,-,-
Cc1cccc(C)c1NS(=O)(=O)c1ccc2c(c1)NC(=O)CO2,-,-,-,-,19,-
CCCC(O)(CCN1CCOCC1)c1ccc(Br)cc1 (stereo not given),-,44,-,-,-,-
OC[C@@H]1CN(Cc2ccc3c(c2)OCO3)C[C@H](n2cnc3c(NCc4ccncc4)ncnc32)O1,-,-,-,-,-,-
Cn1ncc([N+](=O)[O-])c1C(=O)N/N=C/c1ccc(F)cc1,-,-,30.6,-,-,-
CN(C)C(=O)c1cccc(-c2cnc3c(NC=O)cc(-c4ccc(N(C)C)cc4)cn23)c1,-,-,-,-,-,-
CC1CCCCN1S(=O)(=O)c1ccc([N+](=O)[O-])cc1 (stereo not given),-,29,-,-,-,-
C/C(=N\OCc1ccc(C#N)cc1)c1ccc(S(=O)(=O)N(C)C)cc1,28,-,-,-,-,-
COC(=O)[C@]12CCCCC=C1N(Cc1cccc3ccccc13)C(=O)[C@H](CC(=O)NCCCN1CCCC1=O)C2,-,-,-,-,-,-
COC(=O)CCCCNC(=O)Nc1ccccc1,-,-,-,-,23,-
COC1=CC(C)C2CC3OC(=O)CC4C(C)=C(OC)C(=O)C(C2(C)C1=O)C34C (stereo not given),-,-,-,-,-,-
Nc1nc2cc3c(cc2cc1C(=O)NCc1ccc(F)cc1)OCO3,27,-,-,-,-,-
c1ccc(Sc2ccccc2CN2CCCC2)cc1,74,39,-,-,-,-
CC(C)c1cc(Cn2c3ccccc3c(=O)n2C(C)Cn2cc(-c3ccccc3)nn2)on1 (stereo not given),-,-,-,-,-,-
Cc1ccc(OCCN2C(=O)C(=O)c3cc(C)ccc32)cc1,-,-,-,-,-,-
Cc1cc(C)cc(Cn2cc(CN3CC(N4CCN(CCO)CC4)CS3(=O)=O)nn2)c1 (stereo not given),-,-,-,-,-,-
C=CCSc1nnc2nc3c(nn12)c1cc(C)ccc1n3CC=C,-,-,-,-,41,-
CCc1ccc(S(=O)(=O)Nc2c(C)nc3nc[nH]n3c2=O)cc1,-,-,-,-,37.8,-
O=C(NCc1ccc(F)cc1)N1[C@H]2CC[C@@H]1C=C(c1ccc(F)cc1OCc1ccccc1)C2,-,-,-,-,-,-
O=C(c1cccc(Cl)c1)N1CCCC(C(=O)N2CCCCCC2)C1 (stereo not given),-,-,-,-,-,-
COc1ccc(N2C(=O)CS(=O)C(c3ccccc3)C2=O)cc1 (stereo not given),-,-,-,-,-,-
COc1ccc(CCNC(=O)C2CC2)cc1OC,-,-,-,-,-,-
CC[N+](CC)(CC)CC(=O)Nc1c(C)cccc1C,-,35,-,-,-,30
CCCOc1ccc(F)cc1-c1cc(C(=O)NCc2cccs2)[nH]n1,-,-,-,-,-,-
CCCCCc1c(-c2ccc(Cl)cc2)ncn1CCc1ccccc1OC,-,-,-,-,-,-
CCOC(=O)C1CCCN(C(=O)C2COc3ccccc3O2)C1 (stereo not given),-,-,-,-,-,-
O=C(NCc1cccs1)C1C(=O)Nc2ccccc2C(=O)N1C1CCCC1 (stereo not given),-,-,-,-,-,-
